One assay relates to BGC-823. In words: Cytotoxicity against human BGC823 cells at 10^-6 M after 96 hrs by MTT assay. It is filed as functional, cell-based.
The subject of another assay is KETR3. Nature of the assay: Cytotoxicity against human Ketr3 cells at 10^-6 M after 96 hrs by MTT assay. The assay is classed as functional, cell-based.
In the next assay the test system is Liver microsomes. In words: Antioxidant activity against Fe2+-cystine-induced lipid peroxidation in rat liver microsomes at 10^-6 M after 15 mins by thiobarbituric acid method. The assay is classed as functional. Conditions: Microsome.
A further assay deals with HCT-8. Nature of the assay: Cytotoxicity against human HCT8 cells at 10^-6 M after 96 hrs by MTT assay. It is filed as functional, cell-based.
The test system of the next assay is Aorta. In words: Vasorelaxant activity in Sprague-Dawley rat […] thoracic aorta assessed as inhibition of phenylephrine-induced vasoconstriction at 10^-6 M relative to control. The assay is classed as functional. Further details: scale not given: the % may be the effect or the level left. In short, it runs like this: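 Read-out was percent relaxation of phenylephrine-precontracted vessels. Verapamil served as the positive control at the same test concentration.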

The subject of a further assay is MCF7. Nature of the assay: Cytotoxicity against human MCF7 cells at 10^-6 M after 96 hrs by MTT assay. The assay is classed as functional, cell-based.
In assay [1] the test system is Human immunodeficiency virus 1. In words: Antiviral activity against HIV1 harboring vesicular stomatitis virus glycoprotein infected in human 293T cells assessed as inhibition of viral replication at 10 uM after 48 hrs by luciferase activity based luminometer analysis. It is filed as functional, organism-based.
The test system of the next assay is Bel-7402. Nature of the assay: Cytotoxicity against human Bel7402 cells at 10^-6 M after 96 hrs by MTT assay. The assay is classed as functional, cell-based.
The next assay deals with A549. Nature of the assay: Cytotoxicity against human A549 cells at 10^-6 M after 96 hrs by MTT assay. It is filed as functional, cell-based.
Assay [2] deals with T1, Tyrosine-protein phosphatase non-receptor type 1 (Homo sapiens) (UniProt P18031).
T1 sequence (whole entry): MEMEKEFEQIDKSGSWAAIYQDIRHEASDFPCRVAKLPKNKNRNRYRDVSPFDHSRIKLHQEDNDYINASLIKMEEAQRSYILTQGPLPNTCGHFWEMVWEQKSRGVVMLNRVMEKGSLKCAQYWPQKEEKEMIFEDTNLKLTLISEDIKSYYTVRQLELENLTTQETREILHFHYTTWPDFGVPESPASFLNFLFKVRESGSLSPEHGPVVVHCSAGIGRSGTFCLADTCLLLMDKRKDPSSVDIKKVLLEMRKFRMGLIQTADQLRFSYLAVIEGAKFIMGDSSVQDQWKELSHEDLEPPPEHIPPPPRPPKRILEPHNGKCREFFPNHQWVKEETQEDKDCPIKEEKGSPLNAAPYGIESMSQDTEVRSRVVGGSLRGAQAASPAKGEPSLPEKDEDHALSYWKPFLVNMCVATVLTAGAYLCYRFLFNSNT
Nature of the assay: Inhibition of human recombinant GST-tagged PTP1B assessed as conversion of para-nitrophenyl phosphate to para-nitrophenol at 10^-6 M after 10 mins by microplate spectrophotometer analysis.

The source made the active and inactive calls. The rule behind the calls is not given here.

Consider `CC(=O)O[C@@H]1[C@@H]2[C@H]3O[C@]3(C)CC[C@H]3[C@H](/C=C(\C)C(=O)[C@@]2(OC(=O)c2ccccc2)C[C@@H]1C)C3(C)C`, for which the result (in the assay on BGC-823; in the assay with KETR3; with Liver microsomes; with HCT-8; in the assay with MCF7; in assay [1]) was inactive. In addition, the outcome in the assay with Bel-7402 and in the assay with A549 was inactive. For the same molecule, the Activity in the assay on Aorta is 41%. For the same molecule, in assay [2], the inhibition entry is “inactive”.

As to `C/C1=C\[C@H]2[C@H](CC[C@@]3(C)O[C@@H]3[C@H]3[C@@H](OC(=O)/C=C/c4ccccc4)[C@@H](C)C[C@]3(O)C1=O)C2(C)C`, the result (in the assay on BGC-823; in the assay with KETR3; in the assay with Liver microsomes; in the assay with HCT-8; in the assay with MCF7; in assay [1]) was inactive. The outcome in the assay with Bel-7402 and in the assay with A549 was inactive. Also, the Activity in the assay on Aorta is <30%. The inhibition entry in assay [2] is “inactive”.

For `CC(=O)O[C@H]1[C@@H](C)C[C@]2(OC(C)=O)C(=O)/C(C)=C/[C@H]3[C@H](CC/C(C)=C/[C@@H]12)C3(C)C`, the outcome (in the assay on BGC-823; in the assay with KETR3; with Liver microsomes; in the assay with HCT-8; in the assay on MCF7; in [1]) was inactive. Also, the outcome in the assay with Bel-7402 and with A549 was inactive. Also, in the assay with Aorta, the Activity is reported as <30%. Besides, in [2], the inhibition entry was “inactive”.

In the case of `C/C1=C\[C@H]2[C@H](CC[C@@]3(C)O[C@@H]3[C@H]3[C@@H](OC(=O)c4ccccc4)[C@@H](C)C[C@]3(OC(=O)c3ccccc3)C1=O)C2(C)C`, the outcome (in the assay on BGC-823; in the assay with KETR3; in the assay on Liver microsomes; in the assay with HCT-8; with MCF7; in assay [1]) was inactive. The result in the assay on Bel-7402 and in the assay with A549 was inactive. Also, the Activity in the assay with Aorta is recorded as <30%. For the same molecule, the inhibition result in [2] is “inactive”.

As to `C/C1=C/C[C@H]2[C@@H](/C=C(\C)C(=O)[C@@]3(OC(=O)c4ccccc4)C[C@H](C)[C@H](O)[C@@H]3[C@@H]1O)C2(C)C`, the Activity with Aorta is listed as 53%. Moreover, in [1], the result was inactive.

Regarding `C/C1=C/C[C@H]2[C@H](/C=C(\C)C(=O)[C@@]3(OC(=O)/C=C/c4ccccc4)C[C@H](C)[C@@H]4OC(C)(C)O[C@@H]1[C@@H]43)C2(C)C`, the outcome in the assay on BGC-823, with KETR3, with Liver microsomes, with HCT-8, in the assay on MCF7 and with Bel-7402 was inactive. Further, the result with A549 was inactive. Further, the Activity in the assay on Aorta is reported as <30%. Besides, the inhibition result in assay [2] was “inactive”.

In the case of `C/C1=C\[C@H]2[C@@H](OC(=O)/C=C/c3ccccc3)[C@@H](C)C[C@]2(O)C(=O)/C(C)=C/[C@H]2[C@H](CC1)C2(C)C`, the result (with BGC-823; in the assay with KETR3; in the assay on Liver microsomes; in the assay with HCT-8; in the assay with MCF7; in assay [1]) was inactive. Further, the outcome in the assay with Bel-7402 and in the assay with A549 was inactive. The Activity in the assay on Aorta was <30%. The inhibition entry in [2] is “inactive”.

`C/C1=C/C[C@H]2[C@H](/C=C(\C)C(=O)[C@@]3(O)C[C@H](C)[C@H](O)[C@@H]3[C@H]1OC(=O)/C=C/c1ccccc1)C2(C)C`: the result (in the assay on BGC-823; in the assay on KETR3; in the assay with Liver microsomes; with HCT-8; with MCF7; in assay [1]) was inactive. Also, the outcome in the assay on Bel-7402 and in the assay on A549 was inactive. Also, the Activity in the assay on Aorta is given as <30%. Also, the inhibition entry in assay [2] was “inactive”.

With `CC(=O)O[C@@H]1[C@@H]2[C@H]3O[C@]3(C)CC[C@H]3[C@H](/C=C(\C)C(=O)[C@@]2(OC(C)=O)C[C@@H]1C)C3(C)C`, the outcome (in the assay on BGC-823; with KETR3; in the assay on Liver microsomes; in the assay on HCT-8; in the assay on MCF7; in assay [1]) was inactive. In addition, the result in the assay with Bel-7402 and in the assay on A549 was inactive. For the same molecule, the Activity in the assay on Aorta is listed as <30%. Also, the inhibition result in [2] was “inactive”.

As to `CC(=O)O[C@]12C[C@H](C)[C@H](O)[C@@H]1[C@H]1O[C@]1(C)CC[C@H]1[C@H](/C=C(\C)C2=O)C1(C)C`, the result (in the assay on BGC-823; with KETR3; with Liver microsomes; with HCT-8; in the assay on MCF7; in [1]) was inactive. Also, the outcome in the assay with Bel-7402 and in the assay with A549 was inactive. Moreover, in the assay on Aorta, the Activity is <30%. Moreover, the inhibition entry in assay [2] was “inactive”.

Take `CC(=O)O[C@H]1/C(C)=C\C[C@H]2[C@H](/C=C(\C)C(=O)[C@@]3(OC(=O)c4ccccc4)C[C@H](C)[C@H](O)[C@H]13)C2(C)C`: the result (in the assay with BGC-823; with KETR3; in the assay on Liver microsomes; in the assay on HCT-8; in the assay with MCF7; in [1]) was inactive. The result with Bel-7402 and with A549 was inactive. For the same molecule, the Activity in the assay on Aorta came to 50%. Besides, in assay [2], the inhibition entry is “inactive”.

For `CC(=O)O[C@@H]1[C@@H]2[C@H]3O[C@]3(C)CC[C@H]3[C@H](/C=C(\C)C(=O)[C@@]2(O)C[C@@H]1C)C3(C)C`, the result (with BGC-823; in the assay on KETR3; with Liver microsomes; in the assay on HCT-8; with MCF7; in assay [1]) was inactive. Moreover, the outcome in the assay with Bel-7402 and in the assay with A549 was inactive. For the same molecule, in the assay on Aorta, the Activity is reported as <30%. Moreover, in assay [2], the inhibition entry was “inactive”.

`C/C1=C/C[C@H]2[C@@H](/C=C(\C)C(=O)[C@@]3(O)C[C@H](C)[C@H](OC(=O)/C=C/c4ccccc4)[C@H]3[C@H]1O)C2(C)C`: the outcome (with BGC-823; with KETR3; with Liver microsomes; in the assay with HCT-8; in the assay on MCF7; in assay [1]) was inactive. The outcome with Bel-7402 and in the assay on A549 was inactive. The Activity with Aorta is listed as <30%. The inhibition result in assay [2] was “inactive”.

Turning to `COc1ccc(CCN(C)CCCC(C#N)(c2ccc(OC)c(OC)c2)C(C)C)cc1OC` (configuration not stated) [VERAPAMIL], in the assay on Aorta, the Activity is 44%.

Regarding `C/C1=C\[C@H]2[C@H](CC[C@@]3(C)O[C@@H]3[C@H]3[C@@H](OC(=O)c4ccccc4)[C@@H](C)C[C@]3(O)C1=O)C2(C)C`, the outcome (with BGC-823; with KETR3; in the assay with Liver microsomes; in the assay on HCT-8; with MCF7; in assay [1]) was inactive. Further, the result with Bel-7402 and with A549 was inactive. Moreover, the Activity with Aorta is reported as 48%. Besides, in assay [2], the inhibition result is “inactive”.

For the origin of these results see ChEMBL document CHEMBL1800058, “Lathyrane diterpenoids from the roots of Euphorbia micractina and their biological activities” (J Nat Prod, 2011).
